Experimental findings from paper PMC8724840 (Biomolecules & Therapeutics, 2021) are described below.

Read-outs that look alike come from different tables or passages of the source.

In one data set the target is T1, GPR41 (Homo sapiens, UniProt O14843).
T1 sequence (O14843 1-346): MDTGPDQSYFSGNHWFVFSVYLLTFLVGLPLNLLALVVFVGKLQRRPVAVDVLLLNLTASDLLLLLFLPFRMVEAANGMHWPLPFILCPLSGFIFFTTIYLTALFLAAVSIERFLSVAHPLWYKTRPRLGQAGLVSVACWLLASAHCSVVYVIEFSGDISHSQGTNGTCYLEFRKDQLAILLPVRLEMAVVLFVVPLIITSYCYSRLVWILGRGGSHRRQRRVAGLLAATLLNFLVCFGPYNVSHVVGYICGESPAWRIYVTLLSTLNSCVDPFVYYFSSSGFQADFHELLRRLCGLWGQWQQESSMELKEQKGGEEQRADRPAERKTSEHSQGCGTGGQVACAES
As to the kind of experiment: cAMP assay in GPR41-expressing HEK293 cells. Format: cell-based.

For the next data set, the system named is DSS-induced colitis. As to the kind of experiment: DSS-induced colitis mouse model. The class given is in vivo, mouse (female C57BL/6). The note with it: 30 mg/kg p.o. daily, 2% DSS. A digest of the protocol:
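Female C57BL/6 mice, 5 weeks old, SPF, acclimated 1 week, given 2% DSS (36–50 kDa) in drinking water ad libitum, renewed every 3 days. Compound 30 mg/kg p.o. daily. Scored daily: weight loss 0–4, stool 0–3, hemoccult bleeding 0–3. DAI is their sum. Day 8: colon length measured. PFA-fixed paraffin swiss-rolls stained for MPO by IHC (ABC, hematoxylin). n=5 control, 10 others.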

The target in another data set is T2, GPR43 and β-arrestin 2 (Homo sapiens, UniProt O15552).
T2 sequence (O15552 1-330): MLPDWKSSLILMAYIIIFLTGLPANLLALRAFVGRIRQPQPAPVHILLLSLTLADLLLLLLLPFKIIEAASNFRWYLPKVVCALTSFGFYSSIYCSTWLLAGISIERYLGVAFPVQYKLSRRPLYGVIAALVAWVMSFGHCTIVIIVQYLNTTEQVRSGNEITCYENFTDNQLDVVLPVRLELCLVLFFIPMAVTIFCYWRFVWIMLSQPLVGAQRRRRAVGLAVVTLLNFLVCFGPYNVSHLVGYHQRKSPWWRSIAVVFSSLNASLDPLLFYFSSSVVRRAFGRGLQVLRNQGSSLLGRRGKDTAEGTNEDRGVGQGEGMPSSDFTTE
As to the kind of experiment: Nano-Glo live cell assay of interaction between GPR43 and β-arrestin 2. The class given is cell-based. The note with it: for change of potency / slope in β-arrestin-2 NanoBiT assay on addition of acetate: co-treatment with fixed concentrations of acetate.

Data set [1] addresses T3, human GPR43 (Homo sapiens, UniProt O15552).
T3 sequence (O15552 1-330): T2 sequence (O15552 1-330)
As to the kind of experiment: GloSensor cAMP assay in HEK293-hGPR43 cells. The class given is cell-based. In outline: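 pGloSensor-22F was transfected into cumate-inducible HEK293-hGPR43 cells, which were re-plated 24 h later for 16 h. Cells were equilibrated 2 h at 20°C in CO2-independent medium with 2% GloSensor cAMP reagent, then pre-read. Compound was added for 5 min, then 1 μM forskolin for 15 min, followed by a luminescence post-read. Signal is post/pre-read, normalised to 0.2% DMSO. Single-point acetate/propionate 10 mM, other agonists 10 μM. Triplicate.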
Background: Cyclic AMP is a second messenger, typically raised through Gs and lowered through Gi signalling.

In data set [2] the test system is NF-κB activity induced by TNF-α in GPR43-expressing cells. As to the kind of experiment: NF-κB luciferase reporter assay in HEK293-hGPR43 cells. Format: cell-based, human. In outline: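 For the NF-κB reporter readout, HEK293-hGPR43 cells were transfected with an NF-κB-RE luciferase reporter (pGL4.32), incubated 24 h at 37°C, 5% CO2, and plated overnight. Compound pretreatment lasted 20 min, then 10 ng/mL human TNF-α was added for 6 h at 37°C. Luminescence was read 15 min after adding One-Glo reagent. Duplicate or triplicate.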
For orientation: In a reporter assay the amount or activity of a reporter protein is the signal.

For data set [3], the target named is T3, human GPR43. As to the kind of experiment: Ca2+ flux assay in HEK293-hGPR43 cells. Format: cell-based. A digest of the protocol: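 HEK293 cells with cumate-inducible human GPR43, kept in DMEM/10% FBS/GlutaMAX/Pen-Strep/2 μg/mL puromycin at 37°C, 5% CO2. Seeded overnight, then loaded 2 h with Calcium 6 dye plus 2.5 mM probenecid. Fluorescence read (ex 485/em 525 nm) every 2.1 s for 50 s. Cells serum-starved. Run in duplicate or triplicate; mean ± SEM.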
For orientation: Calcium flux is commonly read through the fluorescence of an indicator in the cells.

A short description of the next data set: Solubility in DMSO. The class given is physicochemical. The note with it: at a concentration of 20 mM.
[4] abbreviates: Homo sapiens, 6 h, read-out: EC50 NF-κB.

For `CC1=C(C(=O)Nc2cc(Cl)ccc2Cl)C(c2ccco2)C2=C(CCCC2=O)N1` (stereo not shown) [AR420626], the “cAMP level in GPR41-expressing cells” value on GPR41 (10 μM) is listed as “exerted activity”.
A word on the EC50: it is the concentration that produces a half-maximal response. Consider `Cc1nc(N2CCCC(C)C2)c2[nH]c(N)c(S(=O)(=O)c3ccccc3)c2n1` (stereo not shown) [Compound 110, 2-methyl-4-(3-methylpiperidin-1-yl)-7-(phenylsulfonyl)-5H-pyrrolo[3,2-d]pyrimidine-6-amine], for which the colon length result in the data set on DSS-induced colitis (day 8) was “significantly restored”. In addition, the “level of myeloperoxidase (MPO) staining in colon” value with DSS-induced colitis (day 8) was “reduced”. The “daily activity index (DAI)” value in the data set with DSS-induced colitis (vs vehicle-treated mice) is recorded as “decrease”. Moreover, the stool consistency score result with DSS-induced colitis (vs vehicle-treated mice) is listed as “decrease”. For the same compound, the EC50 is 1.61 µM at GPR43 and β-arrestin 2; 18.7 µM at human GPR43 [1]; 3.41 µM in data set [2] (setting [4]); 3.4 µM in data set [2] (Homo sapiens, read-out: EC50 NF-κB luciferase reporter); 2.41 µM at human GPR43 [3]. For the same compound, the “agonist type in the β-arrestin assay (maximum efficacy vs acetate and PAAT)” value at GPR43 and β-arrestin 2 was “partial agonists”. Further, the “change of potency / slope in β-arrestin-2 NanoBiT assay on addition of acetate” value at GPR43 and β-arrestin 2 is reported as “stiffer slopes”. Also, the “cAMP level in GPR41-expressing cells” value on GPR41 (10 μM) is “no effects”. The “cAMP level in GPR43-expressing cells” value on human GPR43 [1] (10 μM) was “significantly suppressed”. Also, the “potency in the cAMP assay” value at human GPR43 [1] (HEK293-hGPR43) is listed as “micromolar potency”. Moreover, in the data set “Solubility in DMSO”, the “solubility in dimethyl sulfoxide (DMSO)” value is recorded as “completely soluble”.
In the case of `CC(=O)[O-].[Na+]` [Acetate, sodium acetate, reference compound], the EC50 on GPR43 and β-arrestin 2 (read-out: EC50 β-Arrestin 2, GPR43-SmBit / LgBit-βarr2, 25 min) came out at 1440 µM; on human GPR43 [1] (read-out: EC50 cAMP, HEK293-hGPR43, forskolin 1 μM), 301 µM; on human GPR43 [1] (read-out: EC50 in the cAMP assay, HEK293-hGPR43), 300 µM; in data set [2] (read-out: EC50 NF-κB, 10 ng/mL TNF-α, 6 h) it was 77.4 µM; on human GPR43 [3] (read-out: EC50 Ca^2+, HEK293-hGPR43) it was 57.7 µM. At GPR41 (10 mM), the “cAMP level in GPR41-expressing cells” value is listed as “decrease”. Moreover, the “cAMP level in GPR43-expressing cells” value on human GPR43 [1] (10 mM) was “decrease”. Moreover, the “efficacy of inhibition of NF-κB luciferase reporter activity” value in data set [2] (10 ng/mL TNF-α) was “half the efficacy”.
For `Cc1nc(N2C[C@@H](C)O[C@@H](C)C2)c2[nH]c(N)c(S(=O)(=O)c3ccccc3F)c2n1` [Compound 187, 4-[(2R,6S)-2,6-dimethylmorpholin-4-yl]-7-(2-fluorobenzenesulfonyl)-2-methyl-5H-pyrrolo[3,2-d]pyrimidin-6-amine], the “level of myeloperoxidase (MPO) staining in colon” value in the data set on DSS-induced colitis (day 8) is listed as “reduced”. In addition, the EC50 at GPR43 and β-arrestin 2 turned out to be 0.018 µM; on human GPR43 [1], 0.016 µM; in data set [2] (setting [4]) it was 0.019 µM; on human GPR43 [3], 0.019 µM. For the same compound, the “agonist type in the β-arrestin assay (maximum efficacy vs acetate and PAAT)” value on GPR43 and β-arrestin 2 is given as “partial agonists”. Also, the “change of potency / slope in β-arrestin-2 NanoBiT assay on addition of acetate” value at GPR43 and β-arrestin 2 was “stiffer slopes”. In addition, the “cAMP level in GPR41-expressing cells” value on GPR41 (10 μM) is “no effects”. Further, the “cAMP level in GPR43-expressing cells” value at human GPR43 [1] (10 μM) is given as “significantly suppressed”. Further, the “potency and efficacy in the calcium assay” value on human GPR43 [3] (HEK293-hGPR43) is “highest potency and efficacy”. In addition, the “solubility in dimethyl sulfoxide (DMSO)” value in the data set “Solubility in DMSO” is listed as “completely soluble”.
Take `CCC(=O)O` [propionate, reference compound]: the “cAMP level in GPR41-expressing cells” value at GPR41 (10 mM) is “decrease”. At human GPR43 [1] (10 mM), the “cAMP level in GPR43-expressing cells” value was “decrease”.
